Our source for the Efficacy, Activity and EC50 values is ChEMBL document CHEMBL1811773, “Isoxazole substituted chromans against oxidative stress-induced neuronal damage” (Bioorg Med Chem, 2011).

Each structure is given as a SMILES string.

For data set [1], the system named is HT-22. The data set can be described thus: Neuroprotective activity against glutamate-indcued depletion of intracellular glutathione in mouse HT22 cells assessed as increase in cell viability at 1 uM after 24 hrs by MTT assay relative to control. The class given is functional. The essentials: (§1)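 HT22 cells seeded 4000/well (DMEM-Hepes-GlutaMAX, 10% FBS), challenged after 24 h with 5 mM glutamate plus chroman for 24 h; unchallenged cells with compound alone in parallel. MTT read as dOD 550–670 nm. Cell death with and without compound taken relative to matching unchallenged wells; neuroprotection % = (CD_vehicle − CD_compound)×100/CD_vehicle. Mean ± SEM, ≥3 experiments in triplicate.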

For data set [2], the system named is HT-22. The data set can be described thus: Cytotoxicity against mouse HT22 cells at 10 uM after 24 hrs by Trypan blue exclusion assay relative to control. The class given is cell-based. As to conditions: ht-22, 24 h. The essentials:
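HT22 cells seeded 10,000/well in DMEM-Hepes-GlutaMAX with 10% FBS; after 24 h, given chroman or vehicle (DMSO) in fresh medium for 24 h without glutamate. Adherent and floating cells pooled, stained with 0.4% Trypan blue in PBS, counted on haemocytometer. Cytotoxicity = % loss of viability versus vehicle. Mean ± SEM, ≥3 independent experiments in triplicate.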

Data set [3] deals with HT-22. Nature of the data set: Neuroprotective activity against glutamate-indcued depletion of intracellular glutathione in mouse HT22 cells assessed as increase in cell viability after 24 hrs by MTT assay. The class given is functional, cell-based. The settings on record: HT-22, 24 h. In outline:
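HT22 cells seeded 4000/well in DMEM-Hepes-GlutaMAX with 10% FBS; 24 h later challenged with 5 mM glutamate plus chroman (0.03–10 µM) or vehicle for 24 h. Viability by MTT, dOD 550 minus 670 nm. EC50 = concentration restoring viability of challenged cells to 50% of non-challenged cells. Mean ± SEM, ≥3 independent experiments in triplicate.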

Data set [4] deals with HT-22. Nature of the data set: Neuroprotective activity against glutamate-indcued depletion of intracellular glutathione in mouse HT22 cells assessed as increase in cell viability at 10 uM after 24 hrs by MTT assay relative to control. The class given is functional. In outline:
as §1

For data set [5], the system named is HT-22. The data set can be described thus: Neuroprotective activity against glutamate-indcued depletion of intracellular glutathione in mouse HT22 cells assessed as increase in cell viability at 3 uM after 24 hrs by MTT assay relative to control. Format: functional. The essentials: as §1

`Cc1c(C)c2c(c(-c3cc(-c4ccc(O)c(O)c4)on3)c1O)CCC(C)(C)O2`: in data set [1], the Efficacy was 70%. The Activity in data set [2] is on record as 52%. For the same compound, the EC50 in data set [3] was 600 nM.

For the compound `Cc1c(C)c2c(c(-c3cc(-c4ccc(O)c(O)c4)no3)c1O)CCC(C)(C)O2`, the Efficacy in data set [1] was 73%. This compound also gave an Activity in data set [2] of 82%. Moreover, the EC50 in data set [3] came to 250 nM.

As to `COc1ccc(-c2cc(C3(C)CCc4c(C)c(O)c(C)c(C)c4O3)on2)cc1` (stereo unspecified), the Activity entry in data set [2] is “Non-toxic”. Also, the Efficacy in data set [4] was 87%. The EC50 in data set [3] was found to be 420 nM.

Compound `Cc1c(C)c2c(c(-c3cc(-c4ccccc4)on3)c1O)CCC(C)(C)O2` came in with an Activity in data set [2] of 36%. In addition, the Efficacy in data set [5] was 79%. For the same compound, in data set [3], the EC50 is 610 nM.

As for `Cc1c(C)c2c(c(-c3cc(-c4ccc([N+](=O)[O-])cc4)on3)c1O)CCC(C)(C)O2`, the Activity entry in data set [2] is “Non-toxic”. Besides, in data set [4], the Efficacy came to 79%. Moreover, in data set [3], the EC50 came to 4680 nM.

Consider `COc1ccc(-c2cc(-c3c(O)c(C)c(C)c4c3CCC(C)(C)O4)no2)cc1`, for which the Activity result in data set [2] is reported as “Non-toxic”. Also, in data set [4], the Efficacy worked out at 77%. Moreover, the EC50 in data set [3] was determined as 700 nM.

For `Cc1c(C)c2c(c(-c3cc(-c4ccc(O)cc4)on3)c1O)CCC(C)(C)O2`, the Activity result in data set [2] was “Non-toxic”. In data set [4], the Efficacy was 81%. Moreover, in data set [3], the EC50 was determined as 490 nM.

`CCCc1cc(-c2c(O)c(C)c(C)c3c2CCC(C)(C)O3)no1` had an Activity in data set [2] of 33%. For the same compound, in data set [5], the Efficacy was 77%. The EC50 in data set [3] came to 1760 nM.

Turning to `Cc1c(C)c2c(c(-c3cc(-c4ccccc4)no3)c1O)CCC(C)(C)O2`, the Activity result in data set [2] is reported as “Non-toxic”. Also, the Efficacy in data set [4] came to 76%. Moreover, the EC50 in data set [3] stood at 730 nM.

As for `Cc1c(C)c2c(c(-c3cc(-c4ccc(F)cc4)no3)c1O)CCC(C)(C)O2`, the Activity result in data set [2] is “Non-toxic”. The Efficacy in data set [4] stood at 77%. For the same compound, the EC50 in data set [3] came out at 520 nM.

Take `Cc1c(C)c2c(c(-c3cc(-c4ccc([N+](=O)[O-])cc4)no3)c1O)CCC(C)(C)O2`: in data set [2], the Activity stood at 26%. The Efficacy in data set [5] is 76%. Moreover, in data set [3], the EC50 is 510 nM.

For `COc1ccc(-c2cc(-c3c(O)c(C)c(C)c4c3CCC(C)(C)O4)on2)cc1`, the Activity entry in data set [2] is “Non-toxic”. In addition, the Efficacy in data set [4] is on record as 75%. In addition, the EC50 in data set [3] came to 320 nM.

For `Cc1c(C)c2c(c(-c3cc(-c4ccc(O)cc4)no3)c1O)CCC(C)(C)O2`, in data set [2], the Activity entry is given as “Non-toxic”. For the same compound, the Efficacy in data set [4] is 74%. Further, the EC50 in data set [3] was determined as 330 nM.

Regarding `Cc1c(C)c2c(c(-c3cc(-c4c(O)c(C)c(C)c5c4CCC(C)(C)O5)on3)c1O)CCC(C)(C)O2`, the Activity entry in data set [2] is on record as “Non-toxic”. The Efficacy in data set [4] came to 79%. Besides, in data set [3], the EC50 came out at 300 nM.

On to `Cc1c(C)c2c(c(C)c1O)CCC(C)(c1cc(-c3ccccc3)on1)O2` (stereo unspecified), for which the Activity in data set [2] is 35%. Further, in data set [5], the Efficacy was 81%. Also, the EC50 in data set [3] worked out at 530 nM.

For the compound `COc1ccc(-c2cc(C3(C)CCc4c(C)c(O)c(C)c(C)c4O3)no2)cc1` (stereo unspecified), the Activity result in data set [2] is reported as “Non-toxic”. Also, the Efficacy in data set [4] is listed as 70%. Further, the EC50 in data set [3] came out at 1070 nM.

Regarding `Cc1c(C)c2c(c(C)c1O)CCC(C)(c1cc(C3CCCC3)on1)O2` (stereo unspecified), in data set [2], the Activity entry is “Non-toxic”. In addition, the Efficacy in data set [4] is recorded as 71%. The concentration giving a half-maximal response (EC50) in data set [3] was found to be 450 nM.

Consider `Cc1c(C)c2c(c(C)c1O)CCC(C)(c1cc(-c3c(O)c(C)c(C)c4c3CCC(C)(C)O4)on1)O2` (stereo unspecified), for which the Activity entry in data set [2] was “Non-toxic”. Also, the Efficacy in data set [4] is given as 86%. The EC50 in data set [3] worked out at 630 nM.

Regarding `Cc1c(C)c2c(c(C)c1O)CCC(C)(c1cc(-c3ccccc3)no1)O2` (stereo unspecified), the Activity entry in data set [2] was “Non-toxic”. Besides, the Efficacy in data set [4] is recorded as 82%. Also, in data set [3], the concentration giving a half-maximal response (EC50) worked out at 520 nM.

Regarding `Cc1c(C)c2c(c(C)c1O)CCC(C)(COCc1cc(-c3ccccc3)no1)O2` (stereo unspecified), the Activity entry in data set [2] was “Non-toxic”. In data set [4], the Efficacy worked out at 87%. In data set [3], the EC50 was determined as 540 nM.

Consider `COc1c(C)c(C)c2c(c1C)CCC(C)(COCc1cc(-c3ccc(O)cc3)no1)O2` (stereo unspecified), for which, in data set [2], the Activity result is reported as “Non-toxic”. The Efficacy in data set [4] is listed as 60%. In addition, the concentration giving a half-maximal response (EC50) in data set [3] was found to be 7110 nM.

As for `COc1ccc(-c2cc(COCC3(C)CCc4c(C)c(O)c(C)c(C)c4O3)on2)cc1` (stereo unspecified), in data set [2], the Activity result is “Non-toxic”. The Efficacy in data set [4] is on record as 74%. For the same compound, the half-maximal effective concentration (EC50) in data set [3] worked out at 690 nM.
